# Test results as given in ChEMBL document CHEMBL2380295, “Structure-activity studies on the side chain of a simplified analog of aplysiatoxin (aplog-1) with anti-proliferative activity” (Bioorg Med Chem, 2013).
# Legend:
# PC-3 = experiment: Growth inhibition of human PC3 cells after 48 hrs by sulforhodamine B assay; type: functional; settings: PC-3, 48 h
# How it was run: (§1)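 Yamori 39-line human cancer panel, NCI method with modifications. Cells plated in RPMI 1640 plus 5% FBS, attached overnight, then exposed 48 h to compound at 10^-8, 10^-7, 10^-6, 10^-5 and 10^-4 M. Sulforhodamine B staining read at 525 nm; % growth = 100[(T−T0)/(C−T0)] from duplicate-point averages, with T0 the time-zero absorbance. GI50 is the concentration giving 50.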
# [1] = molecular target: T1, Protein kinase C delta type (Homo sapiens, UniProt Q05655); experiment: Inhibition of [3H]PDBu binding to PKCdelta-C1B domain peptide (unknown origin)
# How it was run: (§2)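 Competitive [3H]PDBu binding used 14 or 40 nM PKCδ C1 peptide and 20 nM [3H]PDBu (19.6 Ci/mmol), in 50 mM Tris-maleate (pH 7.4 at 4 °C) with 50 µg/mL phosphatidylserine, 3 mg/mL bovine γ-globulin and varied inhibitor concentrations. IC50 was taken as 50% inhibition of specific binding. Ki was derived by the Sharkey–Blumberg method.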
# [2] = Octanol-water partition coefficient, log P of the compound by HPLC analysis; type: physicochemical
# How it was run: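 log P was estimated from HPLC retention, with column dead time measured using unretained formamide.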
# SNB-75 = experiment: Growth inhibition of human SNB75 cells after 48 hrs by sulforhodamine B assay; type: functional; settings: SNB-75, 48 h; how it was run: as §1
# OVCAR-5 = experiment: Growth inhibition of human OVCAR5 cells after 48 hrs by sulforhodamine B assay; type: functional; settings: OVCAR-5, 48 h; how it was run: as §1
# DMS-114 = experiment: Growth inhibition of human DMS114 cells after 48 hrs by sulforhodamine B assay; type: functional; settings: DMS-114, 48 h; how it was run: as §1
# DMS-273 = experiment: Growth inhibition of human DMS273 cells after 48 hrs by sulforhodamine B assay; type: functional; settings: DMS-273, 48 h; how it was run: as §1
# NCI-H522 = experiment: Growth inhibition of human NCI-H522 cells after 48 hrs by sulforhodamine B assay; type: functional; settings: NCI-H522, 48 h; how it was run: as §1
# NCI-H23 = experiment: Growth inhibition of human NCI-H23 cells after 48 hrs by sulforhodamine B assay; type: functional; settings: NCI-H23, 48 h; how it was run: as §1
# HT-29 = experiment: Growth inhibition of human HT-29 cells after 48 hrs by sulforhodamine B assay; type: functional; settings: HT-29, 48 h; how it was run: as §1
# St-4 = experiment: Growth inhibition of human St-4 cells after 48 hrs by sulforhodamine B assay; type: functional; settings: St-4, 48 h; how it was run: as §1
# SNB-78 = experiment: Growth inhibition of human SNB78 cells after 48 hrs by sulforhodamine B assay; type: functional; settings: SNB-78, 48 h; how it was run: as §1
# SF-268 = experiment: Growth inhibition of human SF268 cells after 48 hrs by sulforhodamine B assay; type: functional; settings: SF-268, 48 h; how it was run: as §1
# OVCAR-4 = experiment: Growth inhibition of human OVCAR4 cells after 48 hrs by sulforhodamine B assay; type: functional; settings: OVCAR-4, 48 h; how it was run: as §1
# NCI-H226 = experiment: Growth inhibition of human NCI-H226 cells after 48 hrs by sulforhodamine B assay; type: functional; settings: NCI-H226, 48 h; how it was run: as §1
# [3] = Growth inhibition of human HCC2998 cells after 48 hrs by sulforhodamine B assay; type: functional; settings: HCC 2998, 48 h; how it was run: as §1
# MKN-74 = experiment: Growth inhibition of human MKN74 cells after 48 hrs by sulforhodamine B assay; type: functional; settings: MKN-74, 48 h; how it was run: as §1
# MCF7 = experiment: Growth inhibition of human MCF7 cells after 48 hrs by sulforhodamine B assay; type: functional; settings: MCF7, 48 h; how it was run: as §1
# [4] = Cytotoxicity against human Raji cells assessed as cell viability at 10^-7 M; type: cell-based; settings: read-out: Activity
# LOX IMVI = experiment: Growth inhibition of human LOXIMVI cells after 48 hrs by sulforhodamine B assay; type: functional; how it was run: as §1
# DU-145 = experiment: Growth inhibition of human DU145 cells after 48 hrs by sulforhodamine B assay; type: functional; settings: DU-145, 48 h; how it was run: as §1
# Human gammaherpesvirus 4 [5] = experiment: Induction of EBV-early antigen expressed in human Raji cells at 10^-7 M after 48 hrs by immunofluorescence assay relative to control; type: organism-based; settings: human gammaherpesvirus 4, raji, 0.1 µM
# How it was run: (§3)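 Raji B-lymphoblastoid cells (5 × 10^5/mL) in RPMI 1640 with 10% FBS, with 4 mM sodium n-butyrate as synergist and test compound at 10^-7 or 10^-6 M (final DMSO 0.4%). Incubated 48 h at 37 °C under 5% CO2. Smears were stained by indirect immunofluorescence using NPC patient serum and FITC anti-human IgG. At least 500 cells counted; % EA-positive recorded; n = 3, SEM.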
# U-251 = experiment: Growth inhibition of human U251 cells after 48 hrs by sulforhodamine B assay; type: functional; settings: U-251, 48 h; how it was run: as §1
# KM12 = experiment: Growth inhibition of human KM12 cells after 48 hrs by sulforhodamine B assay; type: functional; settings: KM12, 48 h; how it was run: as §1
# MKN-45 = experiment: Growth inhibition of human MKN45 cells after 48 hrs by sulforhodamine B assay; type: functional; settings: MKN-45, 48 h; how it was run: as §1
# [6] = Cytotoxicity against human Raji cells assessed as cell viability at 10^-6 M; type: cell-based; settings: read-out: Activity
# HCT-15 = experiment: Growth inhibition of human HCT15 cells after 48 hrs by sulforhodamine B assay; type: functional; settings: HCT-15, 48 h; how it was run: as §1
# SK-OV-3 = experiment: Growth inhibition of human SKOV3 cells after 48 hrs by sulforhodamine B assay; type: functional; settings: SK-OV-3, 48 h; how it was run: as §1
# MKN-28 = experiment: Growth inhibition of human MKN28 cells after 48 hrs by sulforhodamine B assay; type: functional; settings: MKN-28, 48 h; how it was run: as §1
# OVCAR-3 = experiment: Growth inhibition of human OVCAR3 cells after 48 hrs by sulforhodamine B assay; type: functional; settings: OVCAR-3, 48 h; how it was run: as §1
# MKN-7 = experiment: Growth inhibition of human MKN7 cells after 48 hrs by sulforhodamine B assay; type: functional; settings: MKN-7, 48 h; how it was run: as §1
# SF-295 = experiment: Growth inhibition of human SF295 cells after 48 hrs by sulforhodamine B assay; type: functional; settings: SF-295, 48 h; how it was run: as §1
# ACHN = experiment: Growth inhibition of human ACHN cells after 48 hrs by sulforhodamine B assay; type: functional; how it was run: as §1
# MDA-MB-231 = experiment: Growth inhibition of human MDA-MB-231 cells after 48 hrs by sulforhodamine B assay; type: functional; settings: MDA-MB-231, 48 h; how it was run: as §1
# [7] = Growth inhibition of human BSY1 cells after 48 hrs by sulforhodamine B assay; type: functional; settings: BSY-1, 48 h; how it was run: as §1
# HCT-116 = experiment: Growth inhibition of human HCT116 cells after 48 hrs by sulforhodamine B assay; type: functional; settings: HCT-116, 48 h; how it was run: as §1
# [8] = Growth inhibition of human HBC4 cells after 48 hrs by sulforhodamine B assay; type: functional; settings: HBC4, 48 h; how it was run: as §1
# OVCAR-8 = experiment: Growth inhibition of human OVCAR8 cells after 48 hrs by sulforhodamine B assay; type: functional; settings: OVCAR-8, 48 h; how it was run: as §1
# NCI-H460 = experiment: Growth inhibition of human NCI-H460 cells after 48 hrs by sulforhodamine B assay; type: functional; settings: NCI-H460, 48 h; how it was run: as §1
# [9] = molecular target: T1, Protein kinase C delta type; experiment: Inhibition of [3H]PDBu binding to PKCdelta-C1A domain peptide (unknown origin); how it was run: as §2
# [10] = Growth inhibition of human MKN1 cells after 48 hrs by sulforhodamine B assay; type: functional; settings: MKN-1, 48 h; how it was run: as §1
# A549 = experiment: Growth inhibition of human A549 cells after 48 hrs by sulforhodamine B assay; type: functional; settings: A549, 48 h; how it was run: as §1
# [11] = Growth inhibition of human RXF631L cells after 48 hrs by sulforhodamine B assay; type: functional; settings: RXF 631, 48 h; how it was run: as §1
# Human gammaherpesvirus 4 [12] = experiment: Induction of EBV-early antigen expressed in human Raji cells at 10^-6 M after 48 hrs by immunofluorescence assay relative to control; type: organism-based; settings: human gammaherpesvirus 4, raji, 1 µM; how it was run: as §3
# [13] = Growth inhibition of human HBC5 cells after 48 hrs by sulforhodamine B assay; type: functional; settings: HBC5, 48 h; how it was run: as §1
# SF-539 = experiment: Growth inhibition of human SF539 cells after 48 hrs by sulforhodamine B assay; type: functional; settings: SF-539, 48 h; how it was run: as §1
# T1 sequence (Q05655 whole entry, the tested form may be a part): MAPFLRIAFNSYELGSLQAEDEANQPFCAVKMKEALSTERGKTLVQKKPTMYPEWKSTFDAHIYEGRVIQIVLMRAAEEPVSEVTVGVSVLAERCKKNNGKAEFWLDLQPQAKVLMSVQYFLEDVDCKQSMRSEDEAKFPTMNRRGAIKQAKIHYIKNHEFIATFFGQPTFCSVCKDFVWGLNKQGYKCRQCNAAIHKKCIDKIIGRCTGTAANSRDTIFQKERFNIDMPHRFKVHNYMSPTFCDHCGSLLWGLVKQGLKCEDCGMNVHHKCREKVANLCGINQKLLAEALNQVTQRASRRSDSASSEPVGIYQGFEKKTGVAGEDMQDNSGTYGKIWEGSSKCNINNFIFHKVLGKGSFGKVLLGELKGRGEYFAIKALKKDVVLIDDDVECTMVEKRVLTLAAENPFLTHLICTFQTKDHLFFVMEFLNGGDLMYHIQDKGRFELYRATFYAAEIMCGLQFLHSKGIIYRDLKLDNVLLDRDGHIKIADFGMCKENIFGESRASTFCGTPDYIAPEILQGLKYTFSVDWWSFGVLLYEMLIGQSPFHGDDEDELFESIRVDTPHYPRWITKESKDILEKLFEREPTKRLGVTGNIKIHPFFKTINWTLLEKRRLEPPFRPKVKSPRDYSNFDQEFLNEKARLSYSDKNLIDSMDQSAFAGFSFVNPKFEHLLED
structure (smiles),measurement,setting,value
CC1(C)CC[C@@H]2CC(=O)O[C@@H](CO)CC(=O)O[C@@H]3C[C@@H](CCCCc4ccc(I)c(O)c4)O[C@@]1(C3)O2,GI50,PC-3,3.09 µM
same,Ki,[1],0.0013 µM
same,logP,[2],4.3
same,GI50,SNB-75,12.3 µM
same,GI50,OVCAR-5,4.47 µM
same,GI50,DMS-114,10.7 µM
same,GI50,DMS-273,0.191 µM
same,GI50,NCI-H522,12 µM
same,GI50,NCI-H23,11 µM
same,GI50,HT-29,14.5 µM
same,GI50,St-4,0.933 µM
same,GI50,SNB-78,17 µM
same,GI50,SF-268,13.8 µM
same,GI50,OVCAR-4,13.2 µM
same,GI50,NCI-H226,12 µM
same,GI50,[3],1.62 µM
same,GI50,MKN-74,11.7 µM
same,GI50,MCF7,12.3 µM
same,viability at 0.1 µM,[4],50%
same,GI50,LOX IMVI,2.88 µM
same,GI50,DU-145,11.7 µM
same,Activity,Human gammaherpesvirus 4 [5],2.1%
same,GI50,U-251,14.5 µM
same,GI50,KM12,10.5 µM
same,GI50,MKN-45,11.7 µM
same,viability at 1 µM,[6],40%
same,GI50,HCT-15,15.5 µM
same,GI50,SK-OV-3,14.8 µM
same,GI50,MKN-28,0.617 µM
same,GI50,OVCAR-3,6.31 µM
same,GI50,MKN-7,13.5 µM
same,GI50,SF-295,4.07 µM
same,GI50,ACHN,10 µM
same,GI50,MDA-MB-231,1.58 µM
same,GI50,[7],11 µM
same,GI50,HCT-116,10.2 µM
same,GI50,[8],0.295 µM
same,GI50,OVCAR-8,16.2 µM
same,GI50,NCI-H460,6.03 µM
same,Ki,[9],0.082 µM
same,GI50,[10],11.2 µM
same,GI50,A549,3.31 µM
same,GI50,[11],12 µM
same,Activity,Human gammaherpesvirus 4 [12],2.3%
same,GI50,[13],15.8 µM
same,GI50,SF-539,12 µM
